Converted amounts (≈) assume the structure as drawn.
Key:
KB = experiment: Growth inhibition of human KB cells by MTT method; type: functional, cell-based
Procedure, shortened: (§1)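 IC50 taken from the dose-response curve; AraC run alongside as positive control.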

CCRF-HSB-2 = experiment: Growth inhibition of human CCRF-HSB-2 cells by MTT method; type: functional, cell-based; procedure, shortened: as §1

IC50 (KB) | IC50 (CCRF-HSB-2) | SMILES
18 µg/mL (≈ 52.3 µM) | > 100 µg/mL | CCCNc1c2c(=O)nc(-c3ccccc3)nc-2n(C)c2ccccc12
1.6 µg/mL (≈ 3.94 µM) | 0.75 µg/mL (≈ 1.85 µM) | Cc1ccc(Nc2c3c(=O)nc(-c4ccccc4)nc-3n(C)c3ccccc23)cc1C
1.8 µg/mL (≈ 4.59 µM) | 1.1 µg/mL (≈ 2.8 µM) | Cc1ccc(Nc2c3c(=O)nc(-c4ccccc4)nc-3n(C)c3ccccc23)cc1
> 100 µg/mL | > 100 µg/mL | COC(=O)c1ccccc1Nc1c2c(=O)nc(-c3ccccc3)nc-2n(C)c2ccccc12
22 µg/mL (≈ 54.1 µM) | 17.7 µg/mL (≈ 43.5 µM) | Cn1c2nc(-c3ccccc3)nc(=O)c-2c(NCCc2ccccc2)c2ccccc21
66.9 µg/mL (≈ 170 µM) | > 100 µg/mL | Cn1c2nc(-c3ccccc3)nc(=O)c-2c(NCc2ccccc2)c2ccccc21

Further lines, the compound ahead of its results:

SMILES | IC50 (KB) | IC50 (CCRF-HSB-2)
CCn1c2nc(-c3ccccc3)nc(=O)c-2c(NCc2ccccc2)c2cc(C)ccc21 | 17.2 µg/mL (≈ 40.9 µM) | 6.9 µg/mL (≈ 16.4 µM)
CCCCNc1c2c(=O)nc(-c3ccccc3)nc-2n(C)c2ccccc12 | 6.6 µg/mL (≈ 18.4 µM) | 4.7 µg/mL (≈ 13.1 µM)
CCCCCCCCNc1c2c(=O)nc(-c3ccccc3)nc-2n(C)c2ccccc12 | 32.9 µg/mL (≈ 79.4 µM) | > 100 µg/mL
CCCCCCCCNc1c2c(=O)nc(-c3ccccc3)nc-2n(C)c2ccc(C)cc12 | 4.7 µg/mL (≈ 11 µM) | 8.6 µg/mL (≈ 20.1 µM)
CCCCNc1c2c(=O)nc(-c3ccccc3)nc-2n(CC)c2ccc(C)cc12 | 8.6 µg/mL (≈ 22.3 µM) | 8.9 µg/mL (≈ 23 µM)
CCCCCCCCNc1c2c(=O)nc(-c3ccccc3)nc-2n(CC)c2ccc(C)cc12 | 2 µg/mL (≈ 4.52 µM) | 5.7 µg/mL (≈ 12.9 µM)
CCCCNc1c2c(=O)nc(-c3ccccc3)nc-2n(CC)c2ccccc12 | 7.6 µg/mL (≈ 20.4 µM) | 8.3 µg/mL (≈ 22.3 µM)
CCCCCCCCNc1c2c(=O)nc(-c3ccccc3)nc-2n(CC)c2ccccc12 | 12 µg/mL (≈ 28 µM) | 20.4 µg/mL (≈ 47.6 µM)
CCn1c2nc(-c3ccccc3)nc(=O)c-2c(NCCc2ccccc2)c2ccccc21 | 53.4 µg/mL (≈ 127 µM) | 63.3 µg/mL (≈ 151 µM)
CCCCNc1c2c(=O)nc(-c3ccccc3)nc-2n(C)c2ccc(C)cc12 | 2.7 µg/mL (≈ 7.25 µM) | 2.1 µg/mL (≈ 5.64 µM)
CCn1c2nc(-c3ccccc3)nc(=O)c-2c(NCc2ccccc2)c2ccccc21 | 4.7 µg/mL (≈ 11.6 µM) | 6.1 µg/mL (≈ 15 µM)
Nc1ccn([C@@H]2O[C@H](CO)[C@@H](O)[C@@H]2O)c(=O)n1 [CYTARABINE] | 0.42 µg/mL (≈ 1.73 µM) | 0.017 µg/mL (≈ 0.0699 µM)

From ChEMBL document CHEMBL1142473, “Antitumor studies. Part 5: Synthesis, antitumor activity, and molecular docking study of 5-(monosubstituted amino)-2-deoxo-2-phenyl-5-deazaflavins” (Bioorg Med Chem, 2008)
